The source of these data is ChEMBL document CHEMBL2203194, “Phenolic compounds from Caesalpinia sappan heartwood and their anti-inflammatory activity” (J Nat Prod, 2012).

Active and inactive are the calls of the source. The calls are words filed in the database; no cut-off is given here.

Series [1] concerns RAW264.7. Nature of the series: Effect on alpha-tubulin protein expression in mouse RAW264.7 cells up to 10 uM pre-treated for 30 mins before LPS challenge for 18 hrs by immunoblot. The class given is functional, cell-based. The procedure, abridged:
(§1)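 Cells pretreated 30 min with compound (0−10 μM), then LPS 1 μg/mL for 18 h. Total lysates in ice-cold Tris-HCl pH 7.5/NP-40 buffer; 50 μg protein per lane by SDS-PAGE, PVDF, skim-milk block, anti-iNOS and anti-α-tubulin antibodies, HRP secondary, ECL. iNOS densitometry normalized to α-tubulin.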
A general note: Immunoblotting shows a protein as a band on a membrane.

Series [2] has as its system RAW264.7. Kind of series: Antiinflammatory activity in mouse RAW264.7 cells assessed as reduction of LPS-induced IkappaBalpha degradation at 30 uM pre-treated for 30 mins before LPS challenge and measured after 5 mins by immunoblot. Format: functional, cell-based. In outline:
(§2)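 30 min pretreatment of RAW264.7 cells with compound, then LPS (1 μg/mL). Lysis in ice-cold Tris-HCl pH 7.5/NP-40 buffer with protease/phosphatase inhibitors. SDS-PAGE, PVDF transfer, skim-milk block, anti-IκB-α antibody, HRP secondary, ECL detection.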

For series [3], the system named is RAW264.7. Nature of the series: Cytotoxicity against mouse RAW264.7 cells at 50 uM incubated for 24 hrs in presence of LPS by MTT assay. The class given is cell-based. The settings on record: raw264.7, 24 h. In outline: (§3)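 RAW264.7 viability by MTT colorimetric assay after 24 h with compounds at 50 μM, with or without LPS (1 μg/mL).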
Background: Formazan colour is commonly taken as a measure of viable cells.

Series [4] can be described thus: Antioxidant activity assessed as nitric oxide free radical scavenging activity by UV-visible spectroscopy. Format: functional. The procedure, abridged:
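Compounds in DMSO, made up with MeOH, mixed with 10 mM sodium nitroprusside in PBS; room temperature 150 min. Scavenging % = (control − sample)/control × 100, MeOH blank as control; ascorbic acid standard. IC50, mean ± SD of three experiments.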

Series [5] relates to RAW264.7. Nature of the series: Cytotoxicity against mouse RAW264.7 cells at 50 uM incubated for 24 hrs in absence of LPS by MTT assay. The class given is cell-based. The settings on record: raw264.7, 24 h. In outline: as §3
The subject of series [6] is RAW264.7. Nature of the series: Antiinflammatory activity in mouse RAW264.7 cells assessed as reduction of LPS-induced iNOS protein expression pre-treated for 30 mins before LPS challenge for 18 hrs by immunoblot. The class given is functional, cell-based. In outline: as §1
Series [7] concerns RAW264.7. Kind of series: Antiinflammatory activity in mouse RAW264.7 cells assessed as inhibition of LPS-induced TNFalpha production incubated for 24 hrs by ELISA. Format: functional, cell-based. The settings on record: RAW264.7, 24 h. In outline: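 RAW264.7 cells (1 × 10^5 cells/well) stimulated with 1 μg/mL LPS for 24 h with test compounds; TNF-α in culture supernatant quantified by ELISA. IC50 relative to vehicle control; mean ± SD of three repeated experiments. Celastrol positive control.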
(ELISA stands for enzyme-linked immunosorbent assay.)

The test system of series [8] is RAW264.7. Nature of the series: Antiinflammatory activity in mouse RAW264.7 cells assessed as reduction of LPS-induced IkappaBalpha resynthesis at 30 uM pre-treated for 30 mins before LPS challenge by immunoblot. Format: functional, cell-based. The procedure, abridged:
as §2

Series [9] deals with RAW264.7. Kind of series: Antiinflammatory activity in mouse RAW264.7 cells assessed as inhibition of LPS-induced nitric oxide generation incubated for 24 hrs. Format: functional, cell-based. Particulars: RAW264.7, 24 h. In outline: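 Nitrite in supernatant reacted with Griess reagent (sulfanilamide/phosphoric acid plus naphthylethylenediamine), A540 read, calibrated against NaNO2 standard. IC50 versus vehicle control, mean ± SD of three experiments; celastrol positive control.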

Series [10] concerns RAW264.7. Nature of the series: Antiinflammatory activity in mouse RAW264.7 cells assessed as reduction of LPS-induced IkappaBalpha degradation at 30 uM pre-treated for 30 mins before LPS challenge and measured after 15 mins by immunoblot. Format: functional, cell-based. In outline: as §2
Series [11] relates to RAW264.7. Kind of series: Antiinflammatory activity in mouse RAW264.7 cells assessed as reduction of LPS-induced IkappaBalpha degradation at 30 uM pre-treated for 30 mins before LPS challenge and measured after 10 mins by immunoblot. Format: functional, cell-based. The procedure, abridged:
as §2

Turning to `O=C1/C(=C/c2ccc(O)c(O)c2)COc2cc(O)ccc21` [SAPPANONE A], the result in the series with RAW264.7 [1] was inactive. Moreover, the outcome with RAW264.7 [2], with RAW264.7 [8] and in the series on RAW264.7 [10] was Active. Further, the Activity result in the series on RAW264.7 [3] is “Non-toxic”; with RAW264.7 [5] it was “Non-toxic”; in the series with RAW264.7 [6], “Dose-dependent effect”. The figures for the IC50 (in [4]; in the series with RAW264.7 [7]; in the series on RAW264.7 [9]) were 96.6 µM, 8.3 µM and 5.7 µM, respectively.
For the compound `COc1cc(O)c2c(=O)c(OC)c(-c3ccc(O)c(O)c3)oc2c1`, the result in the series with RAW264.7 [1] was inactive. Moreover, the Activity entry with RAW264.7 [3] was “Non-toxic”; with RAW264.7 [5], “Non-toxic”; in the series on RAW264.7 [6], “Dose-dependent effect”. Further, the results for the IC50 (in [4]; in the series with RAW264.7 [7]; in the series on RAW264.7 [9]) were 103 µM, 5.8 µM and 3.5 µM, respectively. In addition, the outcome in the series on RAW264.7 [11], with RAW264.7 [8] and in the series on RAW264.7 [10] was Active.
On to `O=Cc1ccc(O)cc1O[C@H](O)c1ccc(O)c(O)c1` [CAESALPINIAPHENOL D], for which, in the series on RAW264.7 [1], the outcome was inactive. Moreover, the values for the Activity result in the series with RAW264.7 [3], in the series with RAW264.7 [5] and in the series on RAW264.7 [6] were “Non-toxic”, “Non-toxic” and “Dose-dependent effect”, respectively. Moreover, the IC50 in [4] is 113 µM; in the series with RAW264.7 [7], greater than 50 µM; with RAW264.7 [9], 12.2 µM.
For `COc1cc(C[C@@]2(O)COc3cc(O)ccc3C2=O)ccc1O` [CAESALPINIAPHENOL A], the Activity result in the series with RAW264.7 [3] and with RAW264.7 [5] was “Non-toxic” each time. Besides, the IC50 in series [4] is 103 µM; in the series on RAW264.7 [9], greater than 50 µM.
On to `COc1ccc(-c2oc3cc(O)cc(O)c3c(=O)c2O)cc1OC`, for which the Activity entry in the series with RAW264.7 [3] and with RAW264.7 [5] was “Non-toxic” throughout. The 50% inhibitory concentration (IC50) in [4] amounted to 85.3 µM; in the series with RAW264.7 [9], 35 µM.
As to `O=C1c2ccc(O)cc2OC[C@@H]1Cc1ccc(O)c(O)c1`, the Activity result with RAW264.7 [3] and in the series with RAW264.7 [5] was “Non-toxic” in each case. The figures for the IC50 (in [4]; in the series on RAW264.7 [9]) were 65.3 µM and 42.4 µM, respectively.
With `O=C1O[C@H]([C@@H](O)CO)C(O)=C1O` [ASCORBIC ACID], the concentration for half-maximal inhibition (IC50) in series [4] is 0.71 µM.
Regarding `CC1=C(O)C(=O)C=C2C1=CC=C1[C@@]2(C)CC[C@@]2(C)[C@@H]3C[C@](C)(C(=O)O)CC[C@]3(C)CC[C@]12C` [CELASTROL], in the series on RAW264.7 [7], the IC50 came to 0.8 µM.
As to `O=C1/C(=C/c2ccc(O)cc2)COc2cc(O)ccc21`, the Activity entry in the series on RAW264.7 [3] and in the series on RAW264.7 [5] was “Non-toxic” each time. The IC50 in [4] was 95.5 µM; in the series on RAW264.7 [9], greater than 50 µM.
In the case of `O=C1COc2cc(O)ccc2-c2cc(O)c(O)cc21` [CAESALPINIAPHENOL C], the Activity result in the series on RAW264.7 [3] and in the series with RAW264.7 [5] was “Non-toxic” throughout. Moreover, the half-inhibitory concentration (IC50) in series [4] is 86.2 µM; with RAW264.7 [9] it was greater than 50 µM.
On to `O=C1OCC=C1C[C@@]1(O)COc2cc(O)ccc2C1=O` [CAESALPINIAPHENOL B], for which the Activity entry with RAW264.7 [3] and in the series with RAW264.7 [5] was “Non-toxic” each time. The values for the IC50 (in [4]; with RAW264.7 [9]) were 95.6 µM and greater than 50 µM, respectively.
With `O=C1C=C[C@]23CC(COC2=C1)Cc1cc(O)c(O)cc13`, the Activity result in the series on RAW264.7 [3] and in the series with RAW264.7 [5] was “Non-toxic” throughout. Further, the IC50 in series [4] was 157 µM; in the series on RAW264.7 [9], greater than 50 µM.
Take `O=C1c2ccc(O)cc2OC[C@]1(O)Cc1ccc(O)cc1`: the Activity result with RAW264.7 [3] and with RAW264.7 [5] was “Non-toxic” throughout. In addition, the results for the IC50 (in [4]; in the series on RAW264.7 [9]) were 117 µM and greater than 50 µM, respectively.

In general, IC50 refers to the concentration at which inhibition is half-maximal.
